From ChEMBL document CHEMBL4014308, “Amphiphilic Tobramycin-Lysine Conjugates Sensitize Multidrug Resistant Gram-Negative Bacteria to Rifampicin and Minocycline” (J Med Chem, 2017)
Active and inactive are the calls of the source. The rule behind the calls is not given here.

How the values were obtained:
[1] = test system: Pseudomonas aeruginosa; test: Potentiation of rifampicin-induced antibacterial activity against multidrug/extremely drug-resistant/colistin-susceptible Pseudomonas aeruginosa isolate P259-96918 assessed as fold reduction in rifampicin MIC at 4 ug/ml after 18 hrs by checkerboard assay relative to control; assay type: functional
Summary of the method: (§1)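 Checkerboard in Mueller-Hinton broth, 10 × 7 matrix, with the adjuvant held at 4 µg/mL. Inoculum from a 0.5 McFarland suspension diluted 1:50; 18 h at 37 °C. Antibiotic MIC (lowest concentration with no growth) with adjuvant is compared with the antibiotic MIC alone, giving a fold reduction.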

[2] = test system: Acinetobacter baumannii; test: Synergistic antibacterial activity against multidrug-resistant Acinetobacter baumannii 110193 after 18 hrs in presence of minocycline by checkerboard assay; assay type: functional; details: Acinetobacter baumannii, 110193, 18 h
Summary of the method: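 Checkerboard in MHB with a 10 × 7 matrix: antibiotic serially diluted along one axis, adjuvant along the other. Inoculum was a 1:50 dilution of a 0.5 McFarland suspension, incubated 18 h at 37 °C and read on a plate reader. Each FIC is the concentration in a no-growth well divided by the MIC alone; FIC index is their sum, with ≤0.5 taken as synergy.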

[3] = test system: Pseudomonas aeruginosa; test: Potentiation of rifampicin-induced antibacterial activity against multidrug/extremely drug-resistant/colistin-resistant Pseudomonas aeruginosa isolate 101243 at 4 ug/ml after 18 hrs by checkerboard assay; assay type: functional
Summary of the method: (§2)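 Checkerboard in Mueller-Hinton broth: antibiotic serially diluted along one axis and adjuvant along the other (10 × 7 matrix). Inoculum from a 0.5 McFarland saline suspension diluted 1:50 in MHB; 18 h at 37 °C, then plate read. MIC is the lowest concentration with no growth. FIC of each agent is its concentration in a no-growth well divided by its MIC alone; FIC index is the sum of both. FIC index ≤0.5 counts as synergy.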

[4] = test system: Enterobacter cloacae; test: Antibacterial activity against multidrug-resistant Enterobacter cloacae 117029 after 18 hrs by microtiter dilution assay; assay type: functional; details: Enterobacter cloacae, 117029, 18 h
Summary of the method: (§3)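 Broth microdilution following CLSI guidelines. An overnight culture was adjusted to 0.5 McFarland in saline, then diluted 1:50 in Mueller-Hinton broth. This inoculum was added in equal volume to 2-fold serial dilutions of agent in MHB and incubated 18 h at 37 °C. MIC was the lowest concentration with no visible growth.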

[5] = test system: Pseudomonas aeruginosa; test: Induction of cytoplasmic membrane depolarization in Pseudomonas aeruginosa PAO1 up to 1200 secs by diSC3-5 staining based fluorescence assay; assay type: functional
Summary of the method: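 Mid-log PAO1 washed in 5 mM HEPES pH 7.4 with 20 mM glucose and resuspended to OD600 0.05. Cells were loaded with 0.2 mM EDTA and 0.4 µM diSC3-5 for 2 h at 37 °C in the dark, then equilibrated with 100 mM KCl for 30 min. Agent was added and fluorescence followed at 622/670 nm; agents tested at 32 µg/mL.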

[6] = test system: Pseudomonas aeruginosa; test: Potentiation of rifampicin-induced antibacterial activity against multidrug/extremely drug-resistant/colistin-susceptible Pseudomonas aeruginosa isolate P259-96918 at 4 ug/ml after 18 hrs by checkerboard assay; assay type: functional; summary of the method: as §2
[7] = test system: Pseudomonas aeruginosa; test: Antibacterial activity against multidrug/extremely drug-resistant/colistin-susceptible Pseudomonas aeruginosa isolate 101885 after 18 hrs by microtiter dilution assay; assay type: functional; details: isolate 101885, 18 h; summary of the method: as §3
[8] = test system: Staphylococcus aureus; test: Antibacterial activity against Staphylococcus aureus ATCC 29213 after 18 hrs by microtiter dilution assay; assay type: functional; details: ATCC 29213, 18 h; summary of the method: as §3
[9] = test system: Pseudomonas aeruginosa; test: Potentiation of rifampicin-induced antibacterial activity against multidrug/extremely drug-resistant/colistin-resistant Pseudomonas aeruginosa isolate 101243 assessed as fold reduction in rifampicin MIC at 4 ug/ml after 18 hrs by checkerboard assay relative to control; assay type: functional; summary of the method: as §1
[10] = test system: Acinetobacter baumannii; test: Potentiation of rifampicin-induced antibacterial activity against multidrug-resistant Acinetobacter baumannii AB031 at 4 ug/ml after 18 hrs by checkerboard assay; assay type: functional; summary of the method: as §2
[11] = test system: Pseudomonas aeruginosa; test: Potentiation of minocycline-induced antibacterial activity against Pseudomonas aeruginosa PAO1 after 25 serial passages at 0.125 times MIC by microtiter dilution assay; assay type: functional
Summary of the method: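 Sequential passaging of wild-type PAO1 with single drugs or drug combinations. MIC was tested in MHB for 18 h. Cells from the well at half the MIC were adjusted to 0.5 McFarland in saline, diluted 1:50 in fresh MHB and used for the next MIC test. This was repeated for 25 passages, and the fold change in MIC was plotted against passage number.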

[12] = test system: Klebsiella pneumoniae; test: Antibacterial activity against multidrug-resistant Klebsiella pneumoniae 116381 after 18 hrs by microtiter dilution assay; assay type: functional; details: Klebsiella pneumoniae, 116381, 18 h; summary of the method: as §3
[13] = test system: Acinetobacter baumannii; test: Potentiation of rifampicin-induced antibacterial activity against multidrug-resistant Acinetobacter baumannii 110193 at 4 ug/ml after 18 hrs by checkerboard assay; assay type: functional; summary of the method: as §2
[14] = test system: Pseudomonas aeruginosa; test: Synergistic antibacterial activity against Pseudomonas aeruginosa PAO1 after 18 hrs in presence of amikacin by checkerboard assay; assay type: functional; details: PAO1, 18 h
Summary of the method: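 Checkerboard in MHB: antibiotic diluted along one axis and adjuvant along the other (10 × 7 matrix). Inoculum was a 1:50 dilution in MHB of a 0.5 McFarland saline suspension; incubated 18 h at 37 °C. Each FIC = concentration in the no-growth well divided by the MIC alone; FIC index = sum of both FICs. ≤0.5 synergy, 0.5–4 no interaction, ≥4 antagonism.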

[15] = test system: Pseudomonas aeruginosa; test: Potentiation of rifampicin-induced antibacterial activity against multidrug/extremely drug-resistant/colistin-susceptible Pseudomonas aeruginosa isolate 101885 at 4 ug/ml after 18 hrs by checkerboard assay; assay type: functional; summary of the method: as §2
[16] = test system: Pseudomonas aeruginosa; test: Potentiation of novobiocin-induced antibacterial activity against Pseudomonas aeruginosa PAO1 at 4 ug/ml after 18 hrs by checkerboard assay; assay type: functional
[17] = test system: Pseudomonas aeruginosa; test: Potentiation of rifampicin-induced antibacterial activity against multidrug/extremely drug-resistant/colistin-susceptible Pseudomonas aeruginosa isolate P262-101856 infected in Galleria mellonella assessed as mortality at 12.5 to 37.5 mg/kg after 24 hrs relative to control; assay type: functional
Summary of the method: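 Galleria mellonella larvae (~250 mg, used within 7 days), 15 per group, injected with 10 µL XDR P262 at 1.0×10^3 CFU/mL in PBS. PBS vehicle control. Survival scored over 24 h at 37 °C.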

[18] = test system: Pseudomonas aeruginosa; test: Potentiation of minocycline-induced antibacterial activity against Pseudomonas aeruginosa PAO1 at 4 ug/ml after 18 hrs by checkerboard assay; assay type: functional; summary of the method: as §2
[19] = test system: Pseudomonas aeruginosa; test: Potentiation of rifampicin-induced antibacterial activity against multidrug/extremely drug-resistant/colistin-susceptible Pseudomonas aeruginosa isolate P264-104354 assessed as fold reduction in rifampicin MIC at 4 ug/ml after 18 hrs by checkerboard assay relative to control; assay type: functional
Summary of the method: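 Checkerboard broth microdilution in MHB: antibiotic serially diluted along one axis, adjuvant along the other (10 × 7 matrix). Inoculum from 0.5 McFarland saline suspension diluted 1:50 in MHB; 18 h at 37 °C. MIC taken as lowest concentration with no growth. FIC per agent = combination MIC/MIC alone; FIC index = sum (≤0.5 synergy).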

[20] = test system: Pseudomonas aeruginosa; test: Antibacterial activity against multidrug/extremely drug-resistant/colistin-resistant Pseudomonas aeruginosa isolate 101243 after 18 hrs by microtiter dilution assay; assay type: functional; details: isolate 101243, 18 h; summary of the method: as §3
[21] = Ratio of cytotoxic concentration against human JIMT1 cells to synergistic concentration for Pseudomonas aeruginosa PAO1 in presence of minocycline

In the case of `Cl.Cl.Cl.Cl.Cl.Cl.Cl.NCCCC[C@H](N)C(=O)N(CCCCCCCCCCCCO[C@@H]1[C@@H](O[C@H]2O[C@H](CO)[C@@H](O)[C@H](N)[C@H]2O)[C@H](N)C[C@H](N)[C@H]1O[C@H]1O[C@H](CN)[C@@H](O)C[C@H]1N)Cc1c2ccccc2c(Cl)c2ccccc12`, the “fold change (FC)” value [1] is reported as 256, the MIC [2] is reported as 2 µg/mL and the “fractional inhibitory concentration index (FICI)” value [3] is reported as 0.188. The MIC [4] was 256 µg/mL, the Activity [5] was “Dose-dependent effect” and the “fractional inhibitory concentration index (FICI)” value [6] was 0.039. For the same compound, the MIC [7] was 16 µg/mL, the MIC [8] was 8 µg/mL and the “fold change (FC)” value [9] was 32. The “fractional inhibitory concentration index (FICI)” value [10] was 0.09, the Activity [11] was “Active” and the MIC [12] was 256 µg/mL. For the same compound, the “fractional inhibitory concentration index (FICI)” value [13] was 0.095, the MIC [14] was 2 µg/mL and the “fractional inhibitory concentration index (FICI)” value [15] was 0.094. For the same compound, the “fractional inhibitory concentration index (FICI)” value [16] was 0.071, the mortality [17] was 100% and the “fractional inhibitory concentration index (FICI)” value [18] was 0.094. For the same compound, the “fold change (FC)” value [19] was 64, the MIC [20] was 16 µg/mL and the Ratio [21] was 6.
